# The list is not random: actives were taken first. Their share in the collection is about 3.7%.
# TAAR1 antag – antagonists of human TAAR1 | CHO RD-HGA16 TAAR1, Fluo-8 calcium fluorescence, antagonist | inhibition, % at 3 µM | Q96RJ0 | 1.5% of 360,000 active;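 active = inhibition above a per-plate cutoff, the mean inhibition of test compounds on that plate plus 3 SD, cut at about 49% in these data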;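 also: 0% = DMSO plus EC80 beta-PEA response and 100% = DMSO alone without agonist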
# Target sequence (Q96RJ0 whole entry, looked up): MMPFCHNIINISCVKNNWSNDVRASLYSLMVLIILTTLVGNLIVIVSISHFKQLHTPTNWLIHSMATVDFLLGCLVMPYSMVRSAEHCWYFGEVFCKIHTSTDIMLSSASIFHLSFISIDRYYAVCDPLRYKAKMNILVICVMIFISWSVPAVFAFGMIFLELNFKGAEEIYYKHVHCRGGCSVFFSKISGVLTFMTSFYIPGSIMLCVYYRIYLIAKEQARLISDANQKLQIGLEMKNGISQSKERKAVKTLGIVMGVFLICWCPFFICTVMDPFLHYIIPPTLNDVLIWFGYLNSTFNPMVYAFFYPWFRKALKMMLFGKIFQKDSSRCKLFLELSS
#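 test system = CHO RD-HGA16 cells bearing hTAAR1 | replication = singlicate | controls = DMSO-only wells and EC80 β-PEA-stimulated wells | reagent = EC80 β-phenethylamine stimulus | read-out basis = percent inhibition of PEA-evoked calcium signal, max/basal emission ratio | schedule = seeding 17-24 h prior, 75-min 37 °C, 30-min RT dye loading | signal = kinetic Fluo-8 calcium fluorescence measurement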
# TAAR1 agonist – human TAAR1 agonism; 0.99% of 360,000 active; CHO RD-HGA16 TAAR1, Fluo-8 calcium fluorescence; vehicle wells 0%, saturating PEA agonist 100%; AID 624467; activation, % at 3 µM;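 active = activation above the mean activation of all test compounds in the run plus 3 SD, cut at about 38% in these data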
#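 System: CHO-derived RD-HGA16 cells with stable Gα16 and human TAAR1. Times: 17-24 h plating, Fluo-8 75 min 37 °C, 30 min RT. Measured by: calcium-sensitive Fluo-8 signal, excitation 470-495, emission 515-575 nm. Read-out basis: % activation relative to PEA EC100 response. Control set: DMSO and PEA EC100. Repeats: no replicates (n 1).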
# core dimer inh – blocks dimerization of HCV core protein; TR-FRET GST/Flag-core106 dimerization, 1536-well; inhibition, % at 5 µM; 0.33% of 300,000 active;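 active = inhibition above the mean of all tested compounds plus 3 SD, set per screening campaign, cut at about 45% in these data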
#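 System: GST-tagged and Flag-tagged HCV core protein residues 1-106 / Input: core106 proteins, GST 13.5 nM and Flag 17 nM / Buffer or medium: KF-containing HEPES buffer, pH 7.45, DTT, CHAPS, BSA / Probe or stimulus: Eu-anti-GST and XL665-anti-Flag labelled anti-tag antibodies / Schedule: 4 h, 22.5 °C incubation / Technique: TR-FRET 671 and 617 nm emission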
# rCAG binder – r(CAG) repeat RNA binding. AID 651821. inhibition, % at 3 µM. TO-PRO-1 dye displacement fluorescence. 1.3% of 370,000 active;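 active = inhibition above the plate cutoff, the mean of all test compounds on that plate plus 3 SD, cut at about 35% in these data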;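 also: 0% = DMSO alone and 100% = 100 µM mitoxantrone as full dye displacement; higher means more dye released from RNA so lower well fluorescence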
# HCV NS3 hel inh – inhibitors of Hepatitis C virus NS3 helicase; NS3 helicase DNA unwinding, Cy5 molecular beacon fluorescence; inhibition, % at 10.9 µM; 0.56% of 290,000 active; AID 1800;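 active = inhibition above the mean of all tested compounds plus 3 SD, set per campaign, cut at about 35% in these data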;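 also: 0% = DMSO wells and 100% = thioflavine S control wells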
#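 System: Hepatitis C virus NS3 helicase domain fragment enzyme | Reagent: Annealed dual-labelled DNA beacon duplex, ATP-started | Compound dosing: 10.9 µM single point, 0.8% DMSO | Incubation: 1 h reaction at 25 °C, ATP-initiated | Technique: Cy5 fluorescence | Evaluation: Percent inhibition from t60/t0 fluorescence ratio | Benchmarks: Low DMSO, high thioflavine S at 110 µM | Replication: Singlicate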
# Numbers without * were called inactive; i = inactive; / = no result shown.
SMILES,TAAR1 antag,TAAR1 agonist,core dimer inh,rCAG binder,HCV NS3 hel inh
Cc1ccccc1-c1cc(C(=O)Nc2sc(C)c(C)c2C(N)=O)c2ccccc2n1,50.2*,18.0,43.9,18.6,-6.0
CN(C)c1ccc(-c2csc(C(O)c3ccc(F)c(F)c3)n2)cc1 (stereo not drawn),98.8*,99.9*,/,3.5,/
COc1ccc(S(=O)(=O)N2CCCCC2)cc1NC(=O)CN(Cc1ccco1)Cc1ccco1,63.9*,17.0,/,7.8,/
Cc1cc(NC(=O)c2ccc(NS(=O)(=O)c3ccccc3F)cc2)no1,/,/,/,7.4,/
N#Cc1ccc(CSc2nnc(NC(=O)C3CC(=O)N(c4ccc5c(c4)OCCO5)C3)s2)cc1 (stereo not drawn),/,/,64.3*,/,25.2
COc1cc(C(=O)NC2CCCCN(Cc3cccc(C(F)(F)F)c3)C2=O)cc(OC)c1OC (stereo not drawn),/,/,/,2.3,/
Cc1cc(C)c(C#N)c(SCC(O)COc2ccc(Br)cc2)n1 (stereo not drawn),56.2*,-0.2,1.7,-2.5,-7.5
CCOc1ccc(C(C)=O)cc1CSc1nnc(-c2ccoc2C)n1N,9.3,-1.3,46.1*,4.3,16.8
CCCC[C@@]1(C2CCCC2)Cc2cc(OCC(=O)O)c(Cl)c(Cl)c2C1=O,-10.0,-1.5,-3.4,46.8*,/
COC(=O)[C@]1(C)CCC[C@@]2(C)C3CC[C@]4(OC(C)=O)C[C@@]3(CCC21)CC4=O (stereo partly drawn),51.1*,14.3,/,-10.1,/
Cc1ccc(S(=O)(=O)N2CCN(C(=O)c3cccc(-n4cccc4)c3)CC2)cc1,-1.0,-1.5,31.2,5.7,/
COc1ccc(-n2c(C)cc(-c3csc(NC(=O)c4ccc(S(=O)(=O)N(C)C)cc4)n3)c2C)cc1,-3.7,-0.2,53.1*,13.9,17.2
CN1C(=O)c2cc(NS(C)(=O)=O)ccc2OC[C@H]2O[C@@H](CC(=O)NCc3ccc(-c4ccccc4)cc3)CC[C@@H]21,/,/,/,8.2,/
Cc1ccc(S(=O)(=O)N(C)[C@H]2C[C@H]3c4cc(N5CCOCC5)ccc4CCN3C[C@H]2[C@H](C)O)cc1,/,/,/,0.5,/
NC(N)=N/N=C/c1cccc(Cl)c1Cl,17.3,42.1*,-5.1,16.8,-10.7
O=C(c1cn(-c2ccccc2)nc1-c1cccs1)N1CCN(c2ccccn2)CC1,49.0*,11.2,8.2,4.7,-19.9
COc1ccc(N(C)S(=O)(=O)c2cccc(C(=O)Nc3ccc4c(c3)OCCO4)c2)cc1,35.9,3.7,-9.7,4.3,3.4
O=C(NCCc1ccc(F)cc1)c1ccc(Sc2ccccc2Cl)c([N+](=O)[O-])c1,/,/,/,8.3,/
COc1ccc(NS(=O)(=O)c2ccc(NC(=S)NC(=O)C(C)C)cc2)cc1,19.6,76.8*,5.6,9.1,-12.8
Cc1ccc(-c2ccc(CN3C(CC(C)C)C(=O)N(Cc4cn(CCC5OCCO5)nn4)CCS3(=O)=O)cc2)cc1 (stereo not drawn),54.8*,7.8,/,7.5,/
Cc1cccc(N2C(=O)c3cccc4c(N)ccc(c34)C2=O)c1,45.0,100.6*,-5.7,i,4.5
O=C(/C=C/c1cccs1)N1CCC2(CC1)Oc1ccc(Cl)cc1C(=O)C21CC(c2cccnc2)=NO1 (stereo not drawn),52.6*,20.4,-6.1,4.1,/
Cn1cc(/C=C2/SC(=O)N(CC(=O)Nc3ccc4c(c3)OCO4)C2=O)c2ccccc21,-5.5,7.7,26.5,9.2,-4.1
COc1cc(OC)c(OC)cc1/C=C1\CC(C)C/C(=C\c2cc(OC)c(OC)cc2OC)C1=O (stereo not drawn),51.3*,11.1,19.8,-2.3,-32.2
COc1cc2c(cc1OC)C1(Nc3c-2c(Cc2ccccc2)nn3-c2ccccc2)C(=O)Nc2ccccc21 (stereo not drawn),-5.9,26.7,58.2*,17.3,0.7
SMILES,TAAR1 antag,TAAR1 agonist,core dimer inh,rCAG binder,HCV NS3 hel inh
CSc1ccc(C2C(C#N)=C(N)Oc3c2ccc(=O)c2c(C)oc(C)c32)cc1 (stereo not drawn),8.4,15.1,77.9*,15.6,28.7
CN1C(=O)CSc2ccc(NC(=O)N3CCc4ccccc43)cc21,55.5*,19.6,-0.3,7.2,2.2
Cc1ccc(NC(=O)CN2C(=O)N/C(=C/c3cccn3-c3ccc(C(=O)O)cc3)C2=O)cc1,7.4,-0.8,-34.8,55.7*,33.5
CC(C)C(=O)NC(=S)Nc1ccc(S(=O)(=O)Nc2ccccc2)cc1,17.5,22.9,-1.0,2.8,-3.9
CCCCCN1CCCCC(NC(=O)C2CCCCC2)C1=O (stereo not drawn),/,/,/,0.6,/
COc1ccc(N2Cc3cccc(C(=O)O)c3C2=O)cc1,/,/,48.3*,/,20.3
COc1ccccc1-c1cccc(-c2nc(C(=O)Nc3nccs3)cc3c2[C@@H](CCO)N(C(C)=O)C3)c1,54.3*,19.8,/,7.1,/
CCc1c(-c2ccccc2F)ncn1CCc1ccccc1OC,13.8,9.6,/,-2.1,/
CN(C)c1nc(OCCOC(=O)c2ccccc2)nc(N(C)C)n1,10.7,38.6*,0.4,-4.3,0.5
COc1ccccc1/C=C/C(=O)c1ccc(Cl)cc1,0.8,1.3,5.7,0.3,7.1
O=C(CCc1ccccc1)N[C@H]1[C@H](OCc2ccccc2)CCC[C@@]12C(=O)N(Cc1ccccc1)c1ccccc12,/,/,/,7.9,/
N#Cc1cccc(C(=O)N2CCC(Oc3cccnc3)CC2)c1,/,/,/,-1.5,/
CC(=NO)C1CCC2C3CCC4=CC(=NO)CCC4(C)C3C(O)CC12C (stereo not drawn),66.5*,21.5,/,-12.8,/
CC(=O)c1ccc(NC(=O)CCCN2C(=O)/C(=C/C(C)=C/c3ccccc3)SC2=S)cc1,10.1,-0.2,18.1,5.7,0.1
Cc1cc(C(=O)c2ccccc2)cc(C)c1O,-19.3,1.3,/,0.9,/
CC(/C=N/NC(=O)c1cc(-c2ccc(Cl)cc2)nc2ccccc12)=C\c1ccco1,-4.6,1.4,87.7*,19.4,11.2
COC1=C[C@H](C(=O)NC2CCN(Cc3ccccc3)CC2)[C@@]2(C)Cc3ccccc3[C@H]2CC1=O,/,/,/,-0.8,/
COc1cc(C(=O)NNC(=S)NC(=O)/C=C/c2ccccc2)cc(OC)c1OC,23.3,39.1*,1.6,15.0,7.9
Cc1ccccc1C(=O)n1ccc2ccc(-c3ccc4ccn(Cc5ccccc5)c4c3)cc21,/,/,/,11.6,/
COc1ccc(CNS(=O)(=O)/C=C/c2cc(C)ccc2CNC(=O)OC(C)(C)C)cc1,/,/,/,-0.8,/
C=CCNC(=O)CN(C(=O)c1ccncn1)c1cccc(Br)c1,/,/,/,1.2,/
CC(C)OC(=O)c1c2c(n3ccccc13)C(=O)c1ccccc1C2=O,44.5,40.0*,-6.9,-3.1,-4.5
CCC1(c2ccccc2)NC(=O)N(CC(=O)Nc2cc(S(=O)(=O)N3CCCCCC3)ccc2OC)C1=O (stereo not drawn),69.7*,15.3,8.2,4.0,/
